Inhibition in vivo, Activity and IC50 data for 2 compounds are collected here from ChEMBL document CHEMBL1154735, “A strategy to minimize reactive metabolite formation: discovery of (S)-4-(1-cyclopropyl-2-methoxyethyl)-6-[6-(difluoromethoxy)-2,5-dimethylpyridin-3-ylamino]-5-oxo-4,5-dihydropyrazine-2-carbonitrile as a potent, orally bioavailable corticotropin-releasing factor-1 receptor antagonist” (J Med Chem, 2009).

Active and inactive are the calls of the source. The rule behind the calls is not given here.

Assay [1] deals with Rattus norvegicus. Description: Ex vivo receptor occupancy of CRF1 receptor in Sprague-Dawley rat brain parietal assessed as inhibition of [125I]sauvagine binding at 10 mg/kg, po after 90 mins by autoradiography. The assay is classed as functional. To be noted: 1.5 h.
In assay [2] the test system is Rattus norvegicus. Description: Anxiolytic activity in Sprague-Dawley rat assessed as decrease in exit latency at 10 mg/kg, po after 60 mins by defensive withdrawal test. More on the design: dose 10 mg/kg. It is filed as functional, organism-based.
The nature of assay [3]: Displacement of [125I]sauvagine from CRF2 receptor in porcine choroid plexus homogenate by binding titration assay. The assay is classed as tissue-based, Sus scrofa. A digest of the protocol:
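Porcine choroid plexus homogenate; inhibition of [125I]-sauvagine binding measured in a titration format.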
(In general: Loss of bound radioactivity is the signal in a displacement assay; it reports binding, not function.)

For `COCC(COC)Nc1nc(C)nc2c(-c3ccc(Cl)cc3Cl)c(C)nn12`, in the assay on Rattus norvegicus [1], the inhibition in vivo at 10 mg/kg was determined as 89%. For the same compound, the outcome with Rattus norvegicus [2] was Active.

For the compound `CC[C@H](C)[C@H](NC(=O)[C@@H](NC(=O)[C@H](CC(=O)O)NC(=O)[C@H](CC(C)C)NC(=O)[C@H](CC(C)C)NC(=O)[C@H](CC(C)C)NC(=O)[C@H](CCCN=C(N)N)NC(=O)[C@H](CC(N)=O)NC(=O)[C@H](CC(N)=O)NC(=O)[C@H](C)NC(=O)[C@H](C)NC(=O)[C@H](CCC(N)=O)NC(=O)[C@H](CCC(N)=O)NC(=O)[C@H](CCCCN)NC(=O)[C@H](CCC(=O)O)NC(=O)[C@H](CCCCN)NC(=O)[C@H](CCC(=O)O)NC(=O)[C@H](CCC(N)=O)NC(=O)[C@H](CCCCN)NC(=O)[C@H](CCC(=O)O)NC(=O)[C@@H](NC(=O)[C@H](CCC(=O)O)NC(=O)[C@@H](NC(=O)[C@H](CCSC)NC(=O)[C@H](CCCCN)NC(=O)[C@H](CCCN=C(N)N)NC(=O)[C@H](CC(C)C)NC(=O)[C@H](CC(C)C)NC(=O)[C@H](CCC(=O)O)NC(=O)[C@H](CC(C)C)NC(=O)[C@H](CO)NC(=O)[C@H](CC(C)C)NC(=O)[C@H](CC(=O)O)NC(=O)[C@@H](NC(=O)[C@H](CO)NC(=O)[C@@H](NC(=O)[C@@H]1CCCN1C(=O)[C@@H]1CCCN1C(=O)CNC(=O)[C@@H]1CCC(=O)N1)[C@@H](C)CC)[C@@H](C)CC)[C@@H](C)CC)[C@@H](C)CC)[C@@H](C)O)C(=O)O` [SAUVAGINE], the IC50 in assay [3] amounted to 0.58 nM.

The term inhibition in vivo denotes how much of the control response was suppressed. In general, IC50 refers to the concentration at which inhibition is half-maximal. Higher therefore signals weaker potency in that assay.
